Measurements from ChEMBL document CHEMBL1136016, “Synthesis, biological activity, and molecular modeling investigation of new pyrazolo[4,3-e]-1,2,4-triazolo[1,5-c]pyrimidine derivatives as human A(3) adenosine receptor antagonists” (J Med Chem, 2002).
Values belong to the compound of their own block, whether it stands above or below them.

Columns and labels:
Adenosine receptor A1 [1] = biological target: T1, Adenosine receptor A1 (Homo sapiens, UniProt P30542); test: Displacement of [3H]DPCPX from human Adenosine A1 receptor expressed in CHO cells; range 245-370; assay type: cell-based
T1 sequence (P30542 whole entry): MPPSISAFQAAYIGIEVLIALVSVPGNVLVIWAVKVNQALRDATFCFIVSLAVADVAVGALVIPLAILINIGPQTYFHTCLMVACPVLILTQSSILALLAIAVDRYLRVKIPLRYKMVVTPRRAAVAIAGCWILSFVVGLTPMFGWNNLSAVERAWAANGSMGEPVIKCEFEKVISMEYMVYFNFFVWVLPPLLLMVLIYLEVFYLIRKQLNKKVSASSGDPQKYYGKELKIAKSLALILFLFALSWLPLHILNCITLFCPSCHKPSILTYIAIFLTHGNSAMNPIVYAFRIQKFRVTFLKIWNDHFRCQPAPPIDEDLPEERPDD

[2] = biological target: Adenosine receptors; A2b & A3 (Homo sapiens) (UniProt P29275+P0DMS8); test: Selectivity ratio (h2B/hA3); assay type: protein assay
Adenosine receptor A3 [3] = biological target: T2, Adenosine receptor A3 (Homo sapiens, UniProt P0DMS8); test: Displacement of [3H]MRE3008-F20 from human Adenosine A3 receptor expressed in HEK cells; range 0.61-0.83; assay type: cell-based, HEK293
T2 sequence (P0DMS8 whole entry): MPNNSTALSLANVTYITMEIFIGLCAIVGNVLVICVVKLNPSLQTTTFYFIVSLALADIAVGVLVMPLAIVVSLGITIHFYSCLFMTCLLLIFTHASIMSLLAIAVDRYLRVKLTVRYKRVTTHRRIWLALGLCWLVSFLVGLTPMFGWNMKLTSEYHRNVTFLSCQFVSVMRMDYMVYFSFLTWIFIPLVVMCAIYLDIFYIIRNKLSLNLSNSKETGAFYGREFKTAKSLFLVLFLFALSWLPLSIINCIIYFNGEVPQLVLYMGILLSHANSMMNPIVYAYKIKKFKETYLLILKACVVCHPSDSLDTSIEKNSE

Adenosine receptor A2a [4] = biological target: T3, Adenosine receptor A2a (Homo sapiens, UniProt P29274); test: Displacement of [3H]SCH-58261 from human Adenosine A2A receptor expressed in HEK293 cells; range 103-142; assay type: cell-based
[5] = biological target: Adenosine receptors; A1 & A3 (Homo sapiens) (UniProt P30542+P0DMS8); test: Selectivity ratio (hA1/hA3); assay type: protein assay
Adenosine receptor A2b [6] = biological target: T4, Adenosine receptor A2b (Homo sapiens, UniProt P29275); test: Displacement of [3H]DPCPX from human Adenosine A2B receptor expressed in HEK293 cells; range 49-77; assay type: cell-based
T4 sequence (P29275 whole entry): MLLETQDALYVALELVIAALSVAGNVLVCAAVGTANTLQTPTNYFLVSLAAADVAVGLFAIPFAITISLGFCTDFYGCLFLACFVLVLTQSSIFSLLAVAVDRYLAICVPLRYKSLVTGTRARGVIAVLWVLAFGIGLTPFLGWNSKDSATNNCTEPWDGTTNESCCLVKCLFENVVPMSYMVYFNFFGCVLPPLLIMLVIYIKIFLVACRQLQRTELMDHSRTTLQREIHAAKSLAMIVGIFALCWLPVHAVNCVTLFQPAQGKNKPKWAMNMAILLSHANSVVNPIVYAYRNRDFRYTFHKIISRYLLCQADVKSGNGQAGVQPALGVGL
Outline: (§1)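 Competition binding on membranes of HEK-293 cells carrying recombinant human A2B receptor. Incubation 60 min at 25 °C in 50 mM Tris HCl pH 7.4 with 10 mM MgCl2, 1 mM EDTA, 0.1 mM benzamidine and 2 IU/mL adenosine deaminase. Radioligand 40 nM [3H]DPCPX, at least six to eight test concentrations. NECA defined nonspecific binding. Bound ligand separated on glass-fibre filters and counted; n = 3-6.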

Adenosine receptor A3 [7] = biological target: T2, Adenosine receptor A3; test: Inhibition of IB-MECA agonist-mediated cAMP production in CHO cell membranes expressing human Adenosine A3 receptor; range 2.7-6.6; assay type: functional, cell-based
Outline: (§2)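 Human A3-CHO membranes (in 50 mM Tris HCl, 10 mM MgCl2, 1 mM EDTA, pH 7.4) were preincubated for 10 min at 37 °C with 5 µM GTP, 0.5 mM Ro 20-1724 and 2.0 IU/mL adenosine deaminase. IB-MECA (100 nM) or antagonist was then added with 1 mM ATP and forskolin for 10 min. The reaction was stopped by 2 min boiling. cAMP was measured by [3H]cAMP competitive protein binding using beef adrenal binding protein, 150 min at 4 °C.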

Adenosine receptor A1 [8] = biological target: T1, Adenosine receptor A1; test: Displacement of [3H]DPCPX from human Adenosine A1 receptor expressed in CHO cells; range 512-698; assay type: cell-based
Outline: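 Competition binding on membranes of CHO cells stably expressing human A1 receptor, resuspended in 50 mM Tris HCl pH 7.4. Incubation 120 min at 25 °C with 1 nM [3H]DPCPX, 50 µg protein per assay and at least six to eight test concentrations. CHA defined nonspecific binding. Bound ligand separated on glass-fibre filters and counted; n = 3-6.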

Adenosine receptor A3 [9] = biological target: T2, Adenosine receptor A3; test: Displacement of [3H]MRE3008-F20 from human Adenosine A3 receptor expressed in HEK cells; range 0.39-0.54; assay type: cell-based, HEK293
Adenosine receptor A2a [10] = biological target: T3, Adenosine receptor A2a; test: Displacement of [3H]SCH-58261 from human Adenosine A2A receptor expressed in HEK293 cells; range 83-120; assay type: cell-based
Adenosine receptor A2b [11] = biological target: T4, Adenosine receptor A2b; test: Displacement of [3H]DPCPX from human Adenosine A2B receptor expressed in HEK293 cells; range 152-216; assay type: cell-based; outline: as §1
Adenosine receptor A2a [12] = biological target: T3, Adenosine receptor A2a; test: Displacement of [3H]SCH-58261 from human Adenosine A2A receptor expressed in HEK293 cells; range 91-137; assay type: cell-based
Adenosine receptor A1 [13] = biological target: T1, Adenosine receptor A1; test: Displacement of [3H]-DPCPX from human Adenosine A1 receptor expressed in CHO cells; range 240-368; assay type: cell-based
Adenosine receptor A2b [14] = biological target: T4, Adenosine receptor A2b; test: Displacement of [3H]DPCPX from human Adenosine A2B receptor expressed in HEK293 cells; range 76-98; assay type: cell-based
Outline: (§3)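 HEK-293 membranes expressing the human receptor were incubated 60 min at 25 °C. Six to eight test concentrations were used. Nonspecific binding was set with NECA. n = 3-6.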

Adenosine receptor A3 [15] = biological target: T2, Adenosine receptor A3; test: Displacement of [3H]MRE3008-F20 from human Adenosine A3 receptor expressed in HEK cells; range 0.37-0.50; assay type: cell-based, HEK293
Adenosine receptor A3 [16] = biological target: T2, Adenosine receptor A3; test: biochemical
Adenosine receptor A2b [17] = biological target: T4, Adenosine receptor A2b; test: Displacement of [3H]DPCPX from human Adenosine A2B receptor expressed in HEK293 cells; range 37-63; assay type: cell-based; outline: as §3
Adenosine receptor A2a [18] = biological target: T3, Adenosine receptor A2a; test: Displacement of [3H]SCH-58261 from human Adenosine A2A receptor expressed in HEK293 cells; range 511-648; assay type: cell-based
Adenosine receptor A1 [19] = biological target: T1, Adenosine receptor A1; test: Displacement of [3H]DPCPX from human Adenosine A1 receptor expressed in CHO cells; range 724-889; assay type: cell-based
Outline: (§4)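 Human recombinant A1 receptor in CHO cell membranes, resuspended in 50 mM Tris HCl pH 7.4. Displacement run 120 min at 25 °C with 1 nM [3H]DPCPX, 50 µg protein per assay, and at least six to eight test concentrations. Nonspecific binding defined with CHA. Bound and free separated on glass-fiber filters; filter radioactivity counted. n = 3-6.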

Adenosine receptor A3 [20] = biological target: T2, Adenosine receptor A3; test: Displacement of [3H]MRE3008-F20 from human Adenosine A3 receptor expressed in HEK cells; range 0.71-0.91; assay type: cell-based, HEK293
Adenosine receptor A2b [21] = biological target: T4, Adenosine receptor A2b; test: Displacement of [3H]DPCPX from human Adenosine A2B receptor expressed in HEK293 cells; range 213-296; assay type: cell-based; outline: as §1
Adenosine receptor A2a [22] = biological target: T3, Adenosine receptor A2a; test: Displacement of [3H]SCH-58261 from human Adenosine A2A receptor expressed in HEK293 cells; range 140-186; assay type: cell-based
Adenosine receptor A1 [23] = biological target: T1, Adenosine receptor A1; test: Displacement of [3H]DPCPX from human Adenosine A1 receptor expressed in CHO cells; range 406-616; assay type: cell-based
Adenosine receptor A3 [24] = biological target: T2, Adenosine receptor A3; test: Inhibition of IB-MECA agonist-mediated cAMP production in CHO cell membranes expressing human Adenosine A3 receptor; range 5.5-10.9; assay type: functional, cell-based; outline: as §2
Adenosine receptor A3 [25] = biological target: T2, Adenosine receptor A3; test: Displacement of [3H]MRE3008-F20 binding at human Adenosine A3 receptor expressed in HEK cells; range 0.77-0.97; assay type: cell-based, HEK293
Adenosine receptor A2a [26] = biological target: T3, Adenosine receptor A2a; test: Displacement of [3H]SCH-58261 from human Adenosine A2A receptor expressed in HEK293 cells; range 48-78; assay type: cell-based
Adenosine receptor A2b [27] = biological target: T4, Adenosine receptor A2b; test: Displacement of [3H]DPCPX from human Adenosine A2B receptor expressed in HEK293 cells; range 211-287; assay type: cell-based
Outline: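 Membranes from HEK-293 cells with human recombinant A2B receptor. Incubation 60 min at 25 °C in 50 mM Tris HCl, 10 mM MgCl2, 1 mM EDTA, 0.1 mM benzamidine, pH 7.4, with 2 IU/mL adenosine deaminase and 40 nM [3H]DPCPX. At least six to eight test concentrations. Nonspecific binding defined with NECA. n = 3-6.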

Adenosine receptor A1 [28] = biological target: T1, Adenosine receptor A1; test: Displacement of [3H]DPCPX from human Adenosine A1 receptor expressed in CHO cells; range 509-712; assay type: cell-based; outline: as §4

T3 sequence (P29274 whole entry): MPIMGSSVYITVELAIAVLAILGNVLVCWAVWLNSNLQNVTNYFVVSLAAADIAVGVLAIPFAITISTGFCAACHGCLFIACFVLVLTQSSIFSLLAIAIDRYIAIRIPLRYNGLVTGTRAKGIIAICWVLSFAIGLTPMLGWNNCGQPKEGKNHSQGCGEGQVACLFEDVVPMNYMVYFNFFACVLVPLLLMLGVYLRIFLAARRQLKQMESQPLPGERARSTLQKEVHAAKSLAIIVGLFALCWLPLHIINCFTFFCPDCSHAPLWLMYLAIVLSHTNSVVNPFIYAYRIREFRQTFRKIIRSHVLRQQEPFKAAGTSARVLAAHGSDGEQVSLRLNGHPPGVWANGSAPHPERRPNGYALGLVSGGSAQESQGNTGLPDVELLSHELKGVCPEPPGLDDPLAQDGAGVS

Ki (Adenosine receptor A1 [1]): 300 nM
Ratio [2]: 86
Ki (Adenosine receptor A3 [3]): 0.71 nM
Ki (Adenosine receptor A2a [4]): 121 nM
Ratio [5]: 423
Ki (Adenosine receptor A2b [6]): 61 nM
SMILES: CCCn1cc2c(nc(NC(=O)Nc3ccccc3Cl)n3nc(-c4ccco4)nc23)n1

IC50 (Adenosine receptor A3 [7]): 4.2 nM
Ki (Adenosine receptor A1 [8]): 600 nM
Ratio [2]: 393
Ratio [5]: 1300
Ki (Adenosine receptor A3 [9]): 0.46 nM
Ki (Adenosine receptor A2a [10]): 100 nM
Ki (Adenosine receptor A2b [11]): 181 nM
SMILES: Cn1cc2c(nc(NC(=O)Nc3ccc(Br)cc3)n3nc(-c4ccco4)nc23)n1

Ki (Adenosine receptor A2a [12]): 111 nM
Ratio [2]: 202
Ratio [5]: 698
Ki (Adenosine receptor A1 [13]): 300 nM
Ki (Adenosine receptor A2b [14]): 87 nM
Ki (Adenosine receptor A3 [15]): 0.43 nM
SMILES: CCCCn1cc2c(nc(NC(=O)Nc3ccc(Cl)cc3)n3nc(-c4ccco4)nc23)n1

Ki (Adenosine receptor A3 [16]): 0.27 nM
Ki (Adenosine receptor A2b [17]): 48 nM
Ratio [2]: 178
Ki (Adenosine receptor A2a [18]): 576 nM
Ratio [5]: 2970
Ki (Adenosine receptor A1 [19]): 802 nM
SMILES: CCn1cc2c(nc(NC(=O)Nc3ccc4c(c3)OCO4)n3nc(-c4ccco4)nc23)n1

Ki (Adenosine receptor A3 [20]): 0.8 nM
Ratio [2]: 313
Ki (Adenosine receptor A2b [21]): 251 nM
Ki (Adenosine receptor A2a [22]): 160 nM
Ki (Adenosine receptor A1 [23]): 500 nM
Ratio [5]: 625
IC50 (Adenosine receptor A3 [24]): 7.8 nM
SMILES: COc1cccc(NC(=O)Nc2nc3nn(C)cc3c3nc(-c4ccco4)nn23)c1

Ki (Adenosine receptor A3 [25]): 0.86 nM
Ki (Adenosine receptor A2a [26]): 60 nM
Ki (Adenosine receptor A2b [27]): 246 nM
Ratio [2]: 286
Ratio [5]: 700
Ki (Adenosine receptor A1 [28]): 602 nM
SMILES: CCn1cc2c(nc(NC(=O)Nc3ccc(F)cc3)n3nc(-c4ccco4)nc23)n1
